Data reported in ChEMBL document CHEMBL3352498, “Membrane active phenylalanine conjugated lipophilic norspermidine derivatives with selective antibacterial activity” (J Med Chem, 2014).
≈ marks a conversion by molar mass, not a printed value. Calls of active or inactive are those of the source. The calls are words filed in the database; no cut-off is given here.

Tests used:
Klebsiella pneumoniae = assay: Antimicrobial activity against beta-lactam-resistant Klebsiella pneumoniae ATCC 700603 after 24 hrs by broth microdilution method; assay type: functional
Method in brief: (§1)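 Broth microdilution per CLSI, 24 h at 37 °C. Inoculum is a 6 h 37 °C culture diluted to ~10^5 CFU/mL (yeast–dextrose broth for MRSA and K. pneumoniae). 50 μL of 2-fold dilutions in water plus 150 μL bacteria. Read by OD600, triplicates, run at least twice. MIC is taken from a sigmoidal fit as the point where OD equals the bacteria-free control.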

Enterococcus faecium [1] = assay: Antimicrobial activity against vancomycin-resistant Enterococcus faecium ATCC 51559 after 24 hrs by broth microdilution method; assay type: functional; method in brief: as §1
Staphylococcus aureus [2] = assay: Antimicrobial activity against Staphylococcus aureus MTCC 737 after 24 hrs by broth microdilution method; assay type: functional
Method in brief: (§2)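 Broth microdilution per CLSI: 6 h cultures (37 °C) diluted to ~10^5 CFU/mL; 2-fold serial dilutions in sterile water added to bacteria; 24 h at 37 °C; OD600 read. Triplicates, experiment done at least twice; mean OD vs concentration fitted sigmoidally, MIC taken where OD matched the no-bacteria control. E. coli grown in LB broth, S. aureus in yeast–dextrose broth.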

[3] = Hemolytic activity in human erythrocytes after 1 hr by spectrophotometry; assay type: ADME, cell-based, Erythrocyte
Method in brief: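 Fresh heparinised human erythrocytes suspended to 5 vol % in PBS pH 7.4, mixed with serially diluted compound, 1 h at 37 °C; no-compound and 1 vol % Triton X-100 controls. Supernatant A540 after centrifugation gave % hemolysis; triplicates averaged, sigmoidal fit gave HC50.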

Escherichia coli [4] = assay: Antimicrobial activity against Escherichia coli MTCC 443 after 24 hrs by broth microdilution method; assay type: functional; method in brief: as §2
Enterococcus faecium [5] = assay: Antimicrobial activity against Enterococcus faecium ATCC 19634 after 24 hrs by broth microdilution method; assay type: functional
Staphylococcus aureus [6] = assay: Antimicrobial activity against methicillin-resistant Staphylococcus aureus ATCC 33591 after 24 hrs by broth microdilution method; assay type: functional; method in brief: as §1
[7] = Critical micelle concentration of the compound; assay type: ADME
Method in brief: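 Static light scattering at 90° (excitation and emission 400 nm) on compound dissolved at 500 μg/mL in yeast–dextrose broth at room temperature, measured over successive dilutions; cmc taken from the inflection point where intensity rises steeply then falls after a local maximum.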

Staphylococcus aureus [8] = assay: Antimicrobial activity against Staphylococcus aureus MTCC 737 assessed as membrane depolarization at 12 times MIC using DiSC3 by fluorescence spectroscopy; assay type: functional, organism-based
Method in brief: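 Mid-log S. aureus washed and resuspended in 5 mM HEPES, 5 mM glucose, 100 mM KCl (1:1:1); 2 μM DiSC3(5) added, 20 min preincubation.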

Staphylococcus aureus [9] = assay: Ratio of MIC for Staphylococcus aureus MTCC 737 after 4 hrs in presence of 50% human plasma to MIC for Staphylococcus aureus MTCC 737 after 4 hrs; assay type: functional
Method in brief: (§3)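 Compound mixed 1:1 with fresh human plasma (50% plasma) and held at 37 °C; at 0, 2, 4, 6, 12 and 24 h aliquots were diluted 2-fold in 0.9% saline.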

Escherichia coli [10] = assay: Antimicrobial activity against Escherichia coli MTCC 443 assessed as membrane permeabilization at 12 times MIC by propidium iodide staining method; assay type: functional, organism-based
Staphylococcus aureus [11] = assay: Bactericidal activity against Staphylococcus aureus MTCC 737 assessed as log reduction in CFU/ml at 6 times MIC by time-kill assay relative to control; assay type: functional
Staphylococcus aureus [12] = assay: Ratio of MIC for Staphylococcus aureus MTCC 737 after 2 hrs in presence of 50% human plasma to MIC for Staphylococcus aureus MTCC 737 after 2 hrs; assay type: functional; method in brief: as §3
Escherichia coli [13] = assay: Antimicrobial activity against Escherichia coli MTCC 443 assessed as leakage of K+ at 12 times MIC using PBFI-AM by fluorescence spectroscopy; assay type: functional, organism-based
Staphylococcus aureus [14] = assay: Antimicrobial activity against Staphylococcus aureus MTCC 737 assessed as membrane permeabilization at 12 times MIC by propidium iodide staining method; assay type: functional, organism-based
Staphylococcus aureus [15] = assay: Antimicrobial activity against Staphylococcus aureus MTCC 737 assessed as leakage of K+ at 12 times MIC using PBFI-AM by fluorescence spectroscopy; assay type: functional, organism-based

Row | Compound | MIC (Klebsiella pneumoniae; ATCC 700603, 24 h) [µg/mL] | MIC (Enterococcus faecium [1]; ATCC 51559, 24 h) [µg/mL] | MIC (Staphylococcus aureus [2]; MTCC 737, 24 h) [µg/mL] | HC50 at 1 h [3] [µg/mL] | MIC (Escherichia coli [4]; MTCC 443, 24 h) [µg/mL] | MIC (Enterococcus faecium [5]; ATCC 19634, 24 h) [µg/mL] | MIC (Staphylococcus aureus [6]; ATCC 33591, 24 h) [µg/mL] | other results
1 | CCCCCCCCCCCCCC(=O)N(CCCN)CCCN.O=C(O)C(F)(F)F.O=C(O)C(F)(F)F | 47 | 23 | 18 | 72 | 28 | 27 | 15 | –
2 | CCCCCCCCCCCC(=O)N(CCCN)CCCN.O=C(O)C(F)(F)F.O=C(O)C(F)(F)F | 163 | 57 | 45 | 107 | 108 | 62 | 53 | –
3 | CN[C@H](CC(C)C)C(=O)N[C@H]1C(=O)N[C@@H](CC(N)=O)C(=O)N[C@H]2C(=O)N[C@H]3C(=O)N[C@H](C(=O)N[C@H](C(=O)O)c4cc(O)cc(O)c4-c4cc3ccc4O)[C@H](O)c3ccc(c(Cl)c3)Oc3cc2cc(c3O[C@@H]2O[C@H](CO)[C@@H](O)[C@H](O)[C@H]2O[C@H]2C[C@](C)(N)[C@H](O)[C@H](C)O2)Oc2ccc(cc2Cl)[C@H]1O [VANCOMYCIN] | – | > 1000 | 0.8 (≈ 0.552 µM) | – | – | 0.8 (≈ 0.552 µM) | 0.8 (≈ 0.552 µM) | –
4 | CCCCCCCCCCCC(=O)N(CCCNC(=O)[C@@H](N)Cc1ccccc1)CCCNC(=O)[C@@H](N)Cc1ccccc1.O=C(O)C(F)(F)F.O=C(O)C(F)(F)F | 8 | 2.3 | 3.6 | 171 | 10 | 4 | 3.3 | CMC [7]: 40 µg/mL; Activity (Staphylococcus aureus [8]): Active; fold change (FC) (Staphylococcus aureus [9]): 4; Activity (Escherichia coli [10]): Active; FC (Staphylococcus aureus [11]): 3; fold change (FC) (Staphylococcus aureus [12]): 2; Activity (Escherichia coli [13]): Active; Activity (Staphylococcus aureus [14]): Active; Activity (Staphylococcus aureus [15]): Active
5 | CCCCCCCCCCCCCC(=O)N(CCCNC(=O)[C@@H](N)Cc1ccccc1)CCCNC(=O)[C@@H](N)Cc1ccccc1.O=C(O)C(F)(F)F.O=C(O)C(F)(F)F | 16 | 2.4 | 6 | 124 | 14 | 4.5 | 4.1 | –
6 | CCCCCCCCCCCCCCCC(=O)N(CCCNC(=O)[C@@H](N)Cc1ccccc1)CCCNC(=O)[C@@H](N)Cc1ccccc1.O=C(O)C(F)(F)F.O=C(O)C(F)(F)F | 62 | 2.7 | 9 | 74 | 227 | 7.6 | 4.6 | –
7 | CCCCCCCCCC(=O)N(CCCN)CCCN.O=C(O)C(F)(F)F.O=C(O)C(F)(F)F | > 250 | 250 | 240 | > 500 | 231 | > 250 | 137 | –
8 | COLISTIN | – | – | – | – | – | – | – | MIC (Klebsiella pneumoniae): 1.5 µg/mL; MIC (Enterococcus faecium [1]): > 250 µg/mL; MIC (Staphylococcus aureus [2]): 25 µg/mL; MIC (Escherichia coli [4]): 0.5 µg/mL; MIC (Enterococcus faecium [5]): > 250 µg/mL; MIC (Staphylococcus aureus [6]): 68 µg/mL
9 | CCCCCCCCCCCCCCCCCC(=O)N(CCCN)CCCN.O=C(O)C(F)(F)F.O=C(O)C(F)(F)F | 106 | 11 | 21 | 42 | 26 | 21 | 19 | –
10 | N[C@@H](Cc1ccccc1)C(=O)NCCCN(CCCNC(=O)[C@@H](N)Cc1ccccc1)C(=O)[C@@H](N)Cc1ccccc1.O=C(O)C(F)(F)F.O=C(O)C(F)(F)F.O=C(O)C(F)(F)F | > 250 | > 250 | > 250 | – | > 250 | > 250 | – | –
11 | N[C@@H](Cc1ccccc1)C(=O)NCCCN(CCCNC(=O)[C@@H](N)Cc1ccccc1)C(=O)Cc1cccc2ccccc12.O=C(O)C(F)(F)F.O=C(O)C(F)(F)F | > 250 | > 250 | > 250 | – | > 250 | > 250 | – | –
12 | CCCCCCCCCCCCCCCCCC(=O)N(CCCNC(=O)[C@@H](N)Cc1ccccc1)CCCNC(=O)[C@@H](N)Cc1ccccc1.O=C(O)C(F)(F)F.O=C(O)C(F)(F)F | 87 | 2.9 | 11 | 65 | 248 | 10 | 5.2 | CMC [7]: 20 µg/mL
13 | CCCCCCCCCC(=O)N(CCCNC(=O)[C@@H](N)Cc1ccccc1)CCCNC(=O)[C@@H](N)Cc1ccccc1.O=C(O)C(F)(F)F.O=C(O)C(F)(F)F | 57 | 14 | 15 | 187 | 19 | 29 | 20 | CMC [7]: 156 µg/mL
14 | N[C@@H](Cc1ccccc1)C(=O)NCCCNCCCNC(=O)[C@@H](N)Cc1ccccc1.O=C(O)C(F)(F)F.O=C(O)C(F)(F)F.O=C(O)C(F)(F)F | > 250 | > 250 | > 250 | – | > 250 | > 250 | – | –
15 | CCCCCCCCCCCCCCCC(=O)N(CCCN)CCCN.O=C(O)C(F)(F)F.O=C(O)C(F)(F)F | 65 | 2.4 | 12 | 52 | 14 | 2.8 | 11 | –
